# Assay results as given in ChEMBL document CHEMBL5649170, “Sustained microglial depletion with CSF1R inhibitor impairs parenchymal plaque development in an Alzheimer's disease model” (Nat Commun, 2019).
# Calls of active or inactive are those of the source. The calls are words filed in the database; no cut-off is given here.
# What was measured:
# [1] = system: Mus musculus; assay: Antialzheimer activity in 5XFAD mouse assessed as reduction in plaque pathology in […] cortex at 600 ppm administered as rodent chow starting from 1.5 months and measured after 5 months by immunolabeling based confocal microscopic analysis; format: functional, organism-based; conditions: route po, time 3.5 months
# Summary of the method: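 5xFAD mice received 600 ppm PLX3397 in AIN-76A chow from 1.5 to 5 months of age. Brain sections were stained with Thio-S for dense-core plaques and immunolabeled for IBA1, then examined by confocal microscopy.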
# [2] = AUC (0 to infinity) in male rat at 1.13 mg/kg, iv administered as single dose; format: ADME, organism-based; conditions: in vivo
# [3] = target: Beta-adrenergic receptor kinase 1 (Homo sapiens, UniProt P25098); assay: Inhibition of ADRBK1 (unknown origin)
# Sequence of Beta-adrenergic receptor kinase 1 (P25098 whole entry): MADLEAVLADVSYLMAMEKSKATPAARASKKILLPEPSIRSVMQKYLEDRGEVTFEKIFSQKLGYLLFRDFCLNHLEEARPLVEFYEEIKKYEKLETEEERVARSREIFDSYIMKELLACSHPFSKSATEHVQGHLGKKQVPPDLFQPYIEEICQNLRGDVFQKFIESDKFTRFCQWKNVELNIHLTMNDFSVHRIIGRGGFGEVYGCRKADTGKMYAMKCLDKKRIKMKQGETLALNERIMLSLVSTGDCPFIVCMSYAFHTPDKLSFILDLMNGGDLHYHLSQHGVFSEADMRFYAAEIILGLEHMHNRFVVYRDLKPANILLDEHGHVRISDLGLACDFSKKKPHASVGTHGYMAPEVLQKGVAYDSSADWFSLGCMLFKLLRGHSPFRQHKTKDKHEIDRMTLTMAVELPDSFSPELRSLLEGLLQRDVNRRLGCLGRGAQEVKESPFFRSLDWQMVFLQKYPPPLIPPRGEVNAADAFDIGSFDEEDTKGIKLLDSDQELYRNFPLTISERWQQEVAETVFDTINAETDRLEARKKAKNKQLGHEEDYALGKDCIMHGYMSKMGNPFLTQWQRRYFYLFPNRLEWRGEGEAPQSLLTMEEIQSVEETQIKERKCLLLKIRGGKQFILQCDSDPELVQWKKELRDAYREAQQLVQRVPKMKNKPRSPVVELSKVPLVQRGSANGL
# [4] = system: Mus musculus; assay: Antialzheimer activity in 5XFAD mouse assessed as ApoE immunoreactivity by measuring APP volume per number of Thio-S positive deposits at 1200 ppm administered as rodent chow starting from 1.5 months and measured after 7 months by immunolabeling based confocal microscopic analysis (reference value: 6.415 to 29.760 microm3); format: functional; conditions: route po, time 5.5 months, 4015 h
# [5] = target: Phosphorylase b kinase gamma catalytic chain, liver/testis isoform (Homo sapiens, UniProt P15735); assay: Inhibition of PHKG2 (unknown origin)
# Sequence of Phosphorylase b kinase gamma catalytic chain, liver/testis isoform (P15735 whole entry, canonical isoform): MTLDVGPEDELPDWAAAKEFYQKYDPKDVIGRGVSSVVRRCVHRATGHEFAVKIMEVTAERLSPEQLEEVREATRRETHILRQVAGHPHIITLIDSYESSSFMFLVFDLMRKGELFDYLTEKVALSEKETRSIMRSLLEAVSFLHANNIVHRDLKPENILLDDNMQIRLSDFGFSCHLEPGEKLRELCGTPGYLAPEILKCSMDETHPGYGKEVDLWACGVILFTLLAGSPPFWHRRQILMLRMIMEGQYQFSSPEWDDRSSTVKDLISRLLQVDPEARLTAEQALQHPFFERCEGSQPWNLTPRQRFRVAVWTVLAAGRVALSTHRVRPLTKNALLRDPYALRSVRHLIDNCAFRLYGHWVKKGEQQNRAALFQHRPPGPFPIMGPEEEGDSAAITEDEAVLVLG
# [6] = target: Serine/threonine-protein kinase MRCK alpha (Homo sapiens, UniProt Q5VT25); assay: Inhibition of CDC42_BPA (unknown origin)
# [7] = target: Serine/threonine-protein kinase Nek2 (Homo sapiens, UniProt P51955); assay: Inhibition of NEK2 (unknown origin)
# [8] = Toxicity in wildtype mouse assessed as number of closed arm entries at 1200 ppm administered as rodent chow for 10 to 24 weeks by Elevated plus maze test (reference value: 11 to 33); conditions: in vivo, po, time 10-24 weeks
# [9] = AUC (0 to 24 hrs) in mouse plasma at 300 ppm administered as rodent chow for 14 days; format: ADME, cell-free; conditions: route po, time 14 day
# [10] = target: G protein-coupled receptor kinase 4 (Homo sapiens, UniProt P32298); assay: Inhibition of GRK4 (unknown origin)
# Sequence of G protein-coupled receptor kinase 4 (P32298 whole entry): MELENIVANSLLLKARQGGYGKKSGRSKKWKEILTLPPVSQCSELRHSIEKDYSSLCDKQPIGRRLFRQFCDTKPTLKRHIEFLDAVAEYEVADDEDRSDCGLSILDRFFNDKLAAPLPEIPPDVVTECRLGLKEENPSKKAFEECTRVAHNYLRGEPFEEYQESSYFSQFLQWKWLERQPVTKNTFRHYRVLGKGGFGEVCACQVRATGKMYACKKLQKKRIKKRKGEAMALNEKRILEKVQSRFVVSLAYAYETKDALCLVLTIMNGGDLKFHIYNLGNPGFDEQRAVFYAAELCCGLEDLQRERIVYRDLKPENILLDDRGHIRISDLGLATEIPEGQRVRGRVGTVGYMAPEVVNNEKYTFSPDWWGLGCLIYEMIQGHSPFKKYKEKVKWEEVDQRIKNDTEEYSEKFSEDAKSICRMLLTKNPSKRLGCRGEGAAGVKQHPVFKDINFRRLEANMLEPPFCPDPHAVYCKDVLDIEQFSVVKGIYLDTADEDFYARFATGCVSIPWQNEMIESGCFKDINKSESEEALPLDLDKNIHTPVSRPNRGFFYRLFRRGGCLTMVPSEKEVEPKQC
# [11] = system: Mus musculus; assay: Prevention of Gls gene downregulation in 5XFAD mouse hippocampus at 1200 ppm administered as rodent chow starting from 1.5 months and measured after 7 months by Nanostring analysis; format: functional, tissue-based; conditions: route po, time 5.5 months
# [12] = Toxicity in wildtype mouse assessed as time spent in perimeter zone at 1200 ppm administered as rodent chow for 10 to 24 weeks by Open field test (reference value: 223.8 to 267.6 sec); conditions: in vivo, po, time 10-24 weeks
# [13] = Drug concentration in mouse plasma at 300 ppm administered as rodent chow for 14 days; format: ADME, cell-free; conditions: route po, time 14 day
# [14] = target: MAP kinase-activated protein kinase 3 (Homo sapiens, UniProt Q16644); assay: Inhibition of MAPKAPK3 (unknown origin)
# Sequence of MAP kinase-activated protein kinase 3 (Q16644 whole entry): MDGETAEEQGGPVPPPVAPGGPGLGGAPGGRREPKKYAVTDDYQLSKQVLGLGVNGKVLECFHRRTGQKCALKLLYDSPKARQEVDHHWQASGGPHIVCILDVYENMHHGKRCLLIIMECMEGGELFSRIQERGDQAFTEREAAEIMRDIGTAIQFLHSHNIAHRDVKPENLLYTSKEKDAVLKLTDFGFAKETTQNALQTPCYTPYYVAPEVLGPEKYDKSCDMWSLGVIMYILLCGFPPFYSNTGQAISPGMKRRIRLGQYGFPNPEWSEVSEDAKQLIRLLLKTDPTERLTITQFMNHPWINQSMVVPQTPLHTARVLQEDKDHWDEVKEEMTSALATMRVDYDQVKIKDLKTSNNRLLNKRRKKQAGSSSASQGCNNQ
# [15] = Cmax in female rat at 45 mg/kg, po administered as single dose via gavage; format: ADME, organism-based; conditions: in vivo
# [16] = target: Proto-oncogene tyrosine-protein kinase receptor Ret (Homo sapiens, UniProt P07949, Y791F); assay: Inhibition of RET Y791F mutant (unknown origin)
# [17] = system: Mus musculus; assay: Antialzheimer activity in 5XFAD mouse assessed as ApoE immunoreactivity by measuring reduction in core ApoE in cortex at 1200 ppm administered as rodent chow starting from 1.5 months and measured after 7 months by immunolabeling based confocal microscopic analysis relative to control; format: functional; set-up: scale not given: the % may be the effect or the level left; conditions: route po, time 5.5 months, 4015 h
# [18] = Effect on ccl6 gene expression in 5XFAD mouse hippocampus at 1200 ppm administered as rodent chow starting from 1.5 months and measured after 7 months by RNA-Seq analysis (reference value: 5.688 to 8.240 RPKM); format: functional; conditions: route po, time 5.5 months, 4015 h
# [19] = system: Mus musculus; assay: Effect on APP processing pathway in wildtype mouse assessed as C99 protein signal intensity in cortex at 1200 ppm administered as rodent starting from 1.5 months and measured after 7 months (reference value: 8.282 to 87.456 %); format: functional; conditions: route po, time 5.5 months, 4015 h
# [20] = target: PI3-kinase p110-delta/p85-alpha (Homo sapiens, UniProt O00329); assay: Inhibition of PIK3CD/PIK3R1 (unknown origin); format: protein-complex assay
# Sequence of PI3-kinase p110-delta/p85-alpha (P27986 whole entry): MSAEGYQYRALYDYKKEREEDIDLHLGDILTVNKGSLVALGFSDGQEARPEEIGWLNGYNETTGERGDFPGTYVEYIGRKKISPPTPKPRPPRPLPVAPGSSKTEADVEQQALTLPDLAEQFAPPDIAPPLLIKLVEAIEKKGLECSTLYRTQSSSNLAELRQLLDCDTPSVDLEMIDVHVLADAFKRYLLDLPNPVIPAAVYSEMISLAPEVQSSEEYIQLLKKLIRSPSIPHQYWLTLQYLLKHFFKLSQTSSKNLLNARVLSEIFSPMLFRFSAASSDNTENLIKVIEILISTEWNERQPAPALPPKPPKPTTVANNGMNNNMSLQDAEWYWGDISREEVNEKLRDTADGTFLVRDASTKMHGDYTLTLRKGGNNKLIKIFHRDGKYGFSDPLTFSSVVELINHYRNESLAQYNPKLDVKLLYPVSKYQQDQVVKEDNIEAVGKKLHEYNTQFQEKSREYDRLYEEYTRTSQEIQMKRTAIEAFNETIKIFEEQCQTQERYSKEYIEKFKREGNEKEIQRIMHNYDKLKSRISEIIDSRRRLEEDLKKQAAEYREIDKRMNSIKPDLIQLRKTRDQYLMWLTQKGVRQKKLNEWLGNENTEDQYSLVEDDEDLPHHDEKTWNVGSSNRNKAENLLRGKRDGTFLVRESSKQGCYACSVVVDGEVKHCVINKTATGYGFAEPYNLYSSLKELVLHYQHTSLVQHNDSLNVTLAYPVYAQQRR
# Sequence of PI3-kinase p110-delta/p85-alpha (O00329 whole entry): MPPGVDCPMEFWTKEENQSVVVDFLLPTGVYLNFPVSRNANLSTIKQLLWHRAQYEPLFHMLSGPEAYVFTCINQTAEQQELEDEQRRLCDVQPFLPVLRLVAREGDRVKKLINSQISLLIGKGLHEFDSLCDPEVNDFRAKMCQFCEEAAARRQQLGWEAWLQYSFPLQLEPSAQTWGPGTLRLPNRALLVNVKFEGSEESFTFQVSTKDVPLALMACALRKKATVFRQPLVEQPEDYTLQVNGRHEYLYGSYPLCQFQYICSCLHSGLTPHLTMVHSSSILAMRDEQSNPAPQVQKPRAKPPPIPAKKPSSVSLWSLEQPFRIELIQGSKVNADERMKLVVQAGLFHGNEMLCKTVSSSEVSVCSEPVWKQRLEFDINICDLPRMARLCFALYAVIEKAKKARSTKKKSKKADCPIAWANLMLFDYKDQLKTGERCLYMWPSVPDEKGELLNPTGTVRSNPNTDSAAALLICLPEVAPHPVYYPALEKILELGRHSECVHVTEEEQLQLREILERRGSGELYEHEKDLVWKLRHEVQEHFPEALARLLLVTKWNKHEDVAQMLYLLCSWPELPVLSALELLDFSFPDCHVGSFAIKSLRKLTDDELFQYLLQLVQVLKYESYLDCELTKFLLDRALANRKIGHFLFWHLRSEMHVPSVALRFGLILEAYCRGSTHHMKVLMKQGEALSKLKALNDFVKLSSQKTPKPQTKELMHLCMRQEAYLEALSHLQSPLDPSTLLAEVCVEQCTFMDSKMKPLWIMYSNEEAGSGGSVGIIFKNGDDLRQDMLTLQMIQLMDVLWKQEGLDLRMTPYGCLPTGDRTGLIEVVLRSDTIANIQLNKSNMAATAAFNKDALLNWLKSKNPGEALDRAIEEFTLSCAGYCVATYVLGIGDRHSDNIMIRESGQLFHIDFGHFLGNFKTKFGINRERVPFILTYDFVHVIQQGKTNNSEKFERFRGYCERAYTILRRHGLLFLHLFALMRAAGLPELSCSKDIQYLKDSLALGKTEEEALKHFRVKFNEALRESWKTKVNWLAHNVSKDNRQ
# [21] = target: Serine/threonine-protein kinase PAK 3 (Homo sapiens, UniProt O75914); assay: Inhibition of PAK3 (unknown origin)
# Sequence of Serine/threonine-protein kinase PAK 3 (O75914 whole entry): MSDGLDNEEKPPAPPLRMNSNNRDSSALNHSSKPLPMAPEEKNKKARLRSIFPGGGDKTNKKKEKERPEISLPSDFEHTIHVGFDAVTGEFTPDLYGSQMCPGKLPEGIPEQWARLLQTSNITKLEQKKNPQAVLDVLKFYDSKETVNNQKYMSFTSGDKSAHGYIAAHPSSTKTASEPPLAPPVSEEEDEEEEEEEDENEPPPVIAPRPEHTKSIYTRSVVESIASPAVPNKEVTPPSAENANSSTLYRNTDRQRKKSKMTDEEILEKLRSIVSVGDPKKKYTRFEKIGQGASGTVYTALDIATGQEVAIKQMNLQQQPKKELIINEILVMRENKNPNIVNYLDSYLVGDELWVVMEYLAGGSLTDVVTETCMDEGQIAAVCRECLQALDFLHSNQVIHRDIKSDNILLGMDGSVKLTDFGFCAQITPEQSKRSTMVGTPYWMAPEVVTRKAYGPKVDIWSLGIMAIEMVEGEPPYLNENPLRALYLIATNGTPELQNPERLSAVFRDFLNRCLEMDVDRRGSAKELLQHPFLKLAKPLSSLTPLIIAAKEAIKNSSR
# [22] = Prevention of Dynll1 gene downregulation in 5XFAD mouse hippocampus assessed as percent change in Reads Per kilo base per Million mapped reads at 1200 ppm administered as rodent chow starting from 1.5 months and measured after 7 months by RNA-Seq analysis (reference value: 79.087 to 86.108 %); format: functional; conditions: route po, time 5.5 months, 4015 h
# [23] = target: Calcium/calmodulin-dependent protein kinase type II subunit alpha (Homo sapiens, UniProt Q9UQM7); assay: Inhibition of CAMK2A (unknown origin)
# [24] = Effect on Ctsd gene expression in 5XFAD mouse hippocampus at 1200 ppm administered as rodent chow starting from 1.5 months and measured after 7 months by RNA-Seq analysis (reference value: 230.675 to 384.375 RPKM); format: functional; conditions: route po, time 5.5 months, 4015 h
# [25] = Effect on Itgax gene expression in wild type mouse hippocampus at 1200 ppm administered as rodent chow starting from 1.5 months and measured after 7 months by RNA-Seq analysis (reference value: 0.057 to 0.109 RPKM); format: functional; conditions: route po, time 5.5 months, 4015 h
# [26] = system: Mus musculus; assay: Antialzheimer activity in 5XFAD mouse assessed as number of Iba positive cells per FOV in somatosensory cortex at 1200 ppm administered as rodent chow starting from 1.5 months and measured after 4 months (reference value: 192 to 604); format: functional; conditions: route po, time 2.5 months, 1825 h
# [27] = target: Testis-specific serine/threonine-protein kinase 1 (Homo sapiens, UniProt Q9BXA7); assay: Inhibition of STK22D (unknown origin)
# [28] = target: Casein kinase I isoform epsilon (Homo sapiens, UniProt P49674); assay: Inhibition of CSNK1E (unknown origin)
# Sequence of Casein kinase I isoform epsilon (P49674 whole entry, canonical isoform): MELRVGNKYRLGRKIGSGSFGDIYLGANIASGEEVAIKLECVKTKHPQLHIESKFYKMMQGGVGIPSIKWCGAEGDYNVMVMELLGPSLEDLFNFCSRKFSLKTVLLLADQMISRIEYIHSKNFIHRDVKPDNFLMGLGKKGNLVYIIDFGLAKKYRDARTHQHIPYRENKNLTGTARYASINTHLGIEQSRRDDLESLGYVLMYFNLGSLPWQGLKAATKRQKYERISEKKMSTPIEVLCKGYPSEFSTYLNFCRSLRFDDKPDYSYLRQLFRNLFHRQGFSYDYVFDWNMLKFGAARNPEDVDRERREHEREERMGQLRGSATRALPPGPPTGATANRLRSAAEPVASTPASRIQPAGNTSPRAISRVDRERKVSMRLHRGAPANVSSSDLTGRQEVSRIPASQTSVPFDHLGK
# [29] = target: Megakaryocyte-associated tyrosine-protein kinase (Homo sapiens, UniProt P42679); assay: Inhibition of MATK (unknown origin)
# [30] = Effect on Ctsz gene expression in 5XFAD mouse thalamus at 1200 ppm administered as rodent chow starting from 1.5 months and measured after 7 months by RNA-Seq analysis (reference value: 23.715 to 34.765 RPKM); format: functional; conditions: route po, time 5.5 months, 4015 h
smiles,measurement,setting,value
FC(F)(F)c1ccc(CNc2ccc(Cc3c[nH]c4ncc(Cl)cc34)cn2)cn1 [PEXIDARTINIB],Activity,[1],Active
COc1ncc(F)cc1CNc1ccc(Cc2c[nH]c3ncc(C)cc23)c(F)n1 [PLX-5622],AUC(0-inf),[2],2630 ng·h/mL
same,IC50,[3],> 1000 nM
same,Activity,[4],10.459 um3
same,IC50,[5],> 1000 nM
same,IC50,[6],> 1000 nM
same,IC50,[7],> 1000 nM
same,Activity,[8],14
same,AUC at 336 h,[9],104000 ng·h/mL
same,IC50,[10],> 1000 nM
same,Activity,[11],Active
same,Time,[12],178.5 s
same,concentration at 336 h,[13],4340 ng/mL
same,IC50,[14],> 1000 nM
same,Cmax,[15],15600 ng/mL
same,IC50,[16],> 1000 nM
same,Activity,[17],~50%
same,Activity,[18],0.488 RPKM
same,Activity,[19],21.073%
same,IC50,[20],> 1000 nM
same,IC50,[21],> 1000 nM
same,Activity,[22],96.141%
same,IC50,[23],> 1000 nM
same,Activity,[24],132.829 RPKM
same,Activity,[25],0 RPKM
same,Activity,[26],0
same,IC50,[27],> 1000 nM
same,IC50,[28],> 1000 nM
same,IC50,[29],> 1000 nM
same,Activity,[30],13.618 RPKM
